# High-throughput results: PubChem, Sanford-Burnham Center for Chemical Genomics
# SKN-1 block – suppressors of acrylamide-induced Pgst-4::GFP reporter in worms, primary screen, SKN-1 inhibitor project, whole organism, uHTS, GFP/RFP fluorescence ratio, strain VP596 | C. elegans VP596 Pgst-4::GFP/RFP ratio, 24 h | inhibition, % at 21.8 µM | 360,000 tested, 0.49% active | AID 624304, 2012;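 active means interference check ratio from 0.5 to 1.5 plus GFP to RFP signal ratio inhibition reaching or exceeding a fixed threshold, cut at about 30% in these data, passing the limit was not always enough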
# PABP1 MLLE inh – inhibitors of PABP1 MLLE–PAM2 peptide binding, primary screen, biochemical, fluorescence polarization, FITC-PAM2, GST-MLLE; Polyadenylate-binding protein 1 (Homo sapiens), P11940; inhibition, % at 20 µM; 360,000 tested, 0.36% active; in the data active means inhibition above about 35%, passing the limit was not always enough;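 further: plate controls were DMSO wells with GST-MLLE for no effect and wells lacking GST-MLLE protein for full effect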
# eIF4H inh – human eIF4H binding inhibitors, primary screen, translation initiation inhibitor project, biochemical, uHTS, fluorescence polarization; eIF4H fluorescence polarization binding assay; Eukaryotic translation initiation factor 4H (Homo sapiens), Q15056; inhibition, % at 35 µM; AID 2012, 2009; 290,000 tested, 0.94% active;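 further: calls also rest on retests at 20 µM and on dose response follow-up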
# MT1-MMP act inh – blockers of MT1-MMP proenzyme processing, primary screen, HT1080 RFP-PRO-GFP cells, GFP/RFP fluorescence. Matrix metalloproteinase-14 (Homo sapiens), P50281. GFP/RFP ratio fluorescence, overnight; percent of plate control window, DMSO zero. GFP/RFP ratio change, % at 20 µM. 360,000 tested, 0.061% active. AID 651647, 2012;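 active means GFP/RFP ratio change of at least 30% with cell ATP level not reduced by more than half and red fluorescence within 50% of control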
#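 Compound: 20 µM single dose, 1% DMSO / System: HT1080 RFP-PRO-GFP cells / Controls: DMSO and RFP-L50D-GFP cell wells / Read-out basis: GFP/RFP fluorescence ratio / Schedule: overnight compound exposure at 37 °C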
# PABP polyA inh – PABP poly(A) RNA binding inhibitors, primary screen, biochemical, fluorescence polarization, uHTS. Polyadenylate-binding protein 1 (Homo sapiens), P11940. inhibition, % at 35 µM. 290,000 tested, 1% active;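 further: calls also rest on retests at 20 µM and on dose response follow-up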
# Starred values were filed as active, the others as inactive; / = not tested or not shown; + = active, no number; ! = a repeat was not active. Hits are enriched below; roughly 1.7% of the tested compounds scored in any of these assays. Unless noted, how the calls were made is not given here.
SMILES,SKN-1 block,PABP1 MLLE inh,eIF4H inh,MT1-MMP act inh,PABP polyA inh
CC(=O)Nc1ccc2cc3ccc(NC(C)=O)cc3nc2c1,-13.1,113.0,77.0*,-136.0,69.6*
CNc1nc(-c2ccccc2)cc(C(F)(F)F)c1C#N,-14.5,8.4,96.0*,1.7,82.7*
Nc1ncnc2oc(-c3ccco3)c(-c3ccco3)c12,7.3,21.0,104.3*,/,94.3*
CCOC(=O)c1sc(NC(=S)NC(=O)c2ccc(OC)cc2)nc1C,9.4,14.9,-6.2,2.1,-7.9
CNC(=S)N/N=C(\C)c1cccc([N+](=O)[O-])c1,0.5,18.9,+,8.1,120.4
Cc1ccc(C(=O)/C=C/C(=O)O)cc1,5.2,44.5*,-1.2,-1.0,-0.3
COC(=O)CCCC1=CC2=CC(=O)C(C)(OC(=O)c3cccs3)C(=O)C2=CN1C1CCCCC1 (stereo not given),-3.4,16.4,18.5,4.4,10.6
Cc1onc(-c2ccccc2)c1C(=O)N/N=C/c1ccc([N+](=O)[O-])s1,8.9,11.6,58.0*,-0.1,+
Cc1c(Cl)cccc1NC(=O)CNC(=O)C1CCN(C(=O)Nc2ccccc2)CC1,15.0,3.1,/,5.6,/
COc1ccc(C(C)(C)C)cc1NC(=O)CCCN1C(=O)CN(C)C1=O,-12.7,-20.1,/,0.7,/
CCOC(=O)CC(=O)CSc1nc(-c2cccnc2)ccc1C#N,3.1,2.6,68.6*,-11.5,77.3*
C=CCSC1=N/C(=C\c2sccc2C)C(=O)S1,-35.8,12.5,-3.7,-1.3,-4.9
CCOC(=O)C1=C(C(C)=O)C(c2cccnc2)C(C#N)=C(N)O1 (stereo not given),3.6,19.8,55.2*,-4.4,71.8*
Cc1ccc(OCCNC(=O)c2ccc3ccccc3n2)cc1,-2.8,-0.3,11.8,-0.7,5.4
O=C1/C(=C\c2ccco2)CCC/C1=C\c1ccco1,28.0,-43.1,86.2,-11.8,2.7
Cc1nonc1OCCNCc1c(C(=O)N(C)C)nc2ccc(Cl)cn12,4.3,-1.1,87.4*,-2.1,62.4*
CCC(=O)N1CC2(CC(c3cccc(NC(=O)CC(c4ccccc4)c4ccccc4)c3)=NO2)C[C@H]1C(N)=O (stereo not given in full),0.7,4.4,2.9,1.1,-0.3
CCN=c1scc(-c2ccccc2)n1/N=C/c1ccccn1,44.2*,-9.4,0.7,-1.0,-10.6
CCn1cc(C(=O)Nc2ccccc2)c(=O)c2ccc(C)nc21,/,/,10.2,/,14.3
O=C(CNC(=O)c1ccccc1F)N/N=C/c1cc(Br)ccc1OC(=O)/C=C/c1ccco1,2.4,-21.3,83.7*,-5.8,-5.5
CN1/C(=C\C(=S)NC(=O)c2cccc(Br)c2)C(C)(C)c2ccccc21,59.0,-68.9,59.4,58.5,-0.8
CC(C)(C)N1CC23C=CC(C[C@@H]2C1=O)O3 (stereo not given in full),1.0,-1.2,/,2.5,/
CC(=O)Nc1ccc2ccccc2c1,-3.5,0.5,-3.1,-3.4,-0.9
CCN(CC)S(=O)(=O)c1ccc(OC(C)C)c(NC(=O)c2c3c(nc4ccccc24)CCN(Cc2ccccc2)C3)c1,5.8,-2.2,-11.5,-16.3,18.6
CC1CCC2C(=O)N(c3ccccc3OC(=O)c3ccccc3F)C(=O)C2C1 (stereo not given),9.8,2.9,4.4,-6.8,-9.3
COC(=O)c1ccccc1NC(=O)COC(=O)/C=C/c1ccco1,8.6,-19.8,53.1*,1.8,3.7
CC1CCCCC12NC(=O)N(CC(=O)OCc1cccc(F)c1)C2=O (stereo not given),-6.6,9.0,/,0.3,/
